Assay outcomes as filed in PubChem.
Kir21 inh: Kir2.1 (mouse) channel inhibition. P35561. actives 0.85% (n = 310,000). HEK293-Kir2.1, FluxOR thallium flux fluorescence; active compounds read low. B-score at 10 µM;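 active = fluorescence ratio B-score at or below minus 3 SD of library scores, with starting-brightness B-score within 2 SD, cut at about -4.2 in these data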;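 note: channel flux triggered by added potassium and thallium sulfate stimulus; B-score of peak minus minimum fluorescence over baseline after thallium stimulus; more negative B-score means stronger Kir2.1 block with less thallium influx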
KCNK3 block: human KCNK3 channel inhibition, primary screen | O14649 | CHO-KCNK3 thallium flux, FluxOR fluorescence; active compounds read low | B-score at 10 µM | actives 0.84% (n = 340,000) | AID 602410;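 active = B-score under library mean minus 4 SD, starting fluorescence ratio at most library mean plus 5 SD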;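 note: more negative B-score means stronger inhibition of thallium flux through KCNK3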
KCNK9 inh: inhibitors of human KCNK9 two-pore domain potassium channel | Q9NPC2 | HEK293 KCNK9, FluxOR thallium flux fluorescence; active compounds read low | B-score at 10 µM | actives 1.2% (n = 310,000) | AID 488922;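 active = ratio B-score over 3 SD below the library mean, with starting fluorescence within 5 SD of its mean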;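 note: negative B-score means less thallium flux so channel inhibition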
KCNQ1 inh: human KCNQ1 channel inhibition; AID 2642; CHO-K1 KCNQ1, FluxOR thallium flux fluorescence; active compounds read high; B-score at 10 µM; actives 1.3% (n = 310,000);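 active = compounds whose thallium flux B-score, printed positive for inhibition, exceeds three library SD while starting fluorescence stays within three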;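 note: channel opened by potassium depolarization with thallium stimulus after 20 min compound exposure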
hERG rescue: hERG (human) protection from proarrhythmic block; actives 0.51% (n = 310,000); activation (rescue from dofetilide block), less the hit threshold, % at 10 µM; CHO-hERG, FluxOR thallium flux, dofetilide IC70 present;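 active = activation above the mean of controls blocked by dofetilide plus 5 SD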;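 note: thallium influx through hERG after potassium depolarization seen as dye fluorescence rise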
Target sequence (Q12809 whole entry, looked up): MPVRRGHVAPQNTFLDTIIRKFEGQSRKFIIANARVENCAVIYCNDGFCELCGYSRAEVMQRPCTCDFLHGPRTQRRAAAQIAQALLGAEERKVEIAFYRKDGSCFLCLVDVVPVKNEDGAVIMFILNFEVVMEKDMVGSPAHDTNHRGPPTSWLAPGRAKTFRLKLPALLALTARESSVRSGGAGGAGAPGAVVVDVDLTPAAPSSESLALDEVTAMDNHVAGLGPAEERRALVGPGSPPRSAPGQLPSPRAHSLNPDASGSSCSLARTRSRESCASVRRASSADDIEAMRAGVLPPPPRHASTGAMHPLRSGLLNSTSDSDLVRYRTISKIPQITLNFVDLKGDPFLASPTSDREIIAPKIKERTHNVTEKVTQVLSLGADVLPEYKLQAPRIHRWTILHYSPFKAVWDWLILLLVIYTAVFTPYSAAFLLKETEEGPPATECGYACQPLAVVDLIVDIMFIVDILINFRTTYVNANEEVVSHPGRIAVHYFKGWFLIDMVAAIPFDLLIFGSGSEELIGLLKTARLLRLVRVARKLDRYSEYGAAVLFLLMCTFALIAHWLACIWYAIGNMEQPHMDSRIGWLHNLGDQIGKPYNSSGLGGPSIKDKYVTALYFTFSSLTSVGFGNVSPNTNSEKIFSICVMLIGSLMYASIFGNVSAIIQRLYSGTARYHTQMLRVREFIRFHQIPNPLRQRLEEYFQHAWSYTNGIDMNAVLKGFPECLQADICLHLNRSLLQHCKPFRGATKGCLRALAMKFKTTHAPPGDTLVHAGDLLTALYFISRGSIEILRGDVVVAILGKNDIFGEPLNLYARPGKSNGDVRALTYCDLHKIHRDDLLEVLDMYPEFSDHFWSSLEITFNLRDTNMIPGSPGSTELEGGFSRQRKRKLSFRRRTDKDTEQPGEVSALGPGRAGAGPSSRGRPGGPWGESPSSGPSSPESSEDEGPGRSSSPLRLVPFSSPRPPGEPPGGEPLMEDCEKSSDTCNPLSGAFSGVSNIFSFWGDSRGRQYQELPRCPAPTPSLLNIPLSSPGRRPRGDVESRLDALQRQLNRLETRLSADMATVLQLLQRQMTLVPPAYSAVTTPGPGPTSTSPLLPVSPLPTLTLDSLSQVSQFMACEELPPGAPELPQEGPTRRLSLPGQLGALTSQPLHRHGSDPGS
KCNQ1 pot: human KCNQ1 channel potentiation or activation. P51787. B-score at 10 µM. AID 2648. actives 0.35% (n = 310,000). CHO-K1 KCNQ1, thallium flux FluxOR fluorescence; active compounds read high;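 active = fluorescence ratio B-score, a plate-corrected score, at least three library SD, with initial intensity B-score within 5 SD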
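Assay system: stable KCNQ1 CHO-K1 line; medium: assay buffer, equal DMSO in all wells; timing: 90 min dye loading and 20 min compound exposure, both at room temperature; technique: kinetic FluxOR thallium fluorescence, 10-s 1-Hz baseline, 110-s post-stimulus read; read-out basis: B score of baseline-normalized fluorescence ratio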
Each line names hits and unclear results; the compound was inactive in the other large screens. Shown are actives, neighbours in structure and some others; about 3.8% of the full set was active somewhere.

CCOC(=O)c1cc2c(=O)n3cccc(C)c3nc2n(Cc2ccco2)c1=NC(=O)c1cccnc1	none (no result: Kir21 inh, KCNK9 inh, KCNQ1 inh, hERG rescue, KCNQ1 pot)
COc1ccccc1-c1nc(S(=O)(=O)c2ccc(Cl)cc2)c(N(C)C)o1	hERG rescue 5.4
Cc1cccc(N2CCN(CC(=O)NCc3ccccc3)CC2)c1C	none
Cc1ccc(C(=O)Nc2nc3ccc(S(C)(=O)=O)cc3s2)o1	hERG rescue 38
ON(CCc1ccncc1)Cc1ccccc1	none (no result: Kir21 inh, KCNK9 inh, KCNQ1 inh, hERG rescue, KCNQ1 pot)
CC(C)(C)c1ccc(Oc2ccc(NC(=O)c3ccccc3C(=O)O)cn2)cc1	none
CN1CCN(CCCc2c3c(cc4c2CCC4)CCC3)CC1	Kir21 inh -4.4
O=c1c2c(-c3ccccc3)csc2ncn1/N=C/c1cccc([N+](=O)[O-])c1O	none
O=C(NCCOc1ccccc1)C1CCC(=O)N(CCc2ccc(Cl)cc2)C1 (stereo not drawn)	none
CN1CCN(C(=O)c2cc3cc(F)ccc3[nH]2)CC1	none
CC(C)Nc1nc(Cl)nc(N(C#N)CN2C(=O)c3ccccc3C2=O)n1	Kir21 inh -5.2
Cc1ccc(C(=O)OCC(=O)NCc2cccs2)c(C)c1	none
O=C(CN1C(=O)/C(=C\c2cccc(Cl)c2)Sc2ccccc21)NCCCN1CCOCC1	none
COc1ccccc1C(=O)NCCC(=O)NNC(=O)c1ccccc1O	none
Cc1cccn2c(=O)c3cc(C#N)c(=NC(=O)c4ccco4)n(Cc4ccco4)c3nc12	none
COc1ccc(N2C3=C(CC4=C2CC(C)(C)CC4=O)C(=O)CC(C)(C)C3)cc1	Kir21 inh -5.1
CCOc1ccc(CCNC(=O)CCC(=O)c2cccs2)cc1OCC	none (no result: Kir21 inh, KCNK9 inh, KCNQ1 inh, hERG rescue, KCNQ1 pot)
N#CCCN(C(=O)CN1c2cccc3cccc(c23)S1(=O)=O)c1ccccc1	none (no result: Kir21 inh, KCNK9 inh, KCNQ1 inh, hERG rescue, KCNQ1 pot)
CCCCn1nnc(NC(=O)c2ccc(-c3cccc([N+](=O)[O-])c3)o2)n1	hERG rescue 22 (no result: KCNK3 block)
CCOCCc1c(O)nc(SC)[nH]c1=O	KCNQ1 pot 8
CCOc1ccc(NC(=O)c2ccco2)cc1	none
O=C(Nc1nc(-c2cccs2)cs1)c1ccc(S(=O)(=O)N2CCCCC2)cc1	KCNQ1 inh 6
Cc1cccc(N(CC(=O)NCCc2ccccc2)C(=O)CCC(=O)Nc2ccccn2)c1C	none
CC(C)c1cc(CNC(=O)c2ccc(OC3CCN(Cc4ccccn4)CC3)cc2)on1	none
Cn1c(=O)c2[nH]c(C3CC4CCC3C4)nc2n(C)c1=O (stereo not drawn)	none (no result: Kir21 inh, KCNK9 inh, KCNQ1 inh, hERG rescue, KCNQ1 pot)
O=C(CP(=O)(c1ccccc1)c1ccccc1)Nc1nc2ccccc2s1	none
CCCCN(C(=O)c1ccc2c(c1)OCO2)c1ccccc1	Kir21 inh -5.4
C=C[C@@]1(C)CC(=O)[C@]2(O)[C@@]3(C)[C@@H](O)CCC(C)(C)[C@@H]3[C@H](OC(C)=O)[C@H](O)[C@@]2(C)O1	KCNQ1 pot 13
COc1ccc(OC)c(C2=NOC(C(=O)NCc3cccnc3)C2)c1 (stereo not drawn)	none
Cn1c(O)c(N=NC(=S)Nc2ccccc2F)c2cc(S(=O)(=O)N3CCOCC3)ccc21	hERG rescue 11
CC(O)Cc1cn([C@@H](CCCCN)C(=O)N2CCNCC2)nn1 (stereo partly drawn)	KCNQ1 pot 19
NC(=NCCc1ccccc1)NS(=O)(=O)c1cccs1	none
C=CCOc1ccc(CNn2c(C)n[nH]c2=S)cc1OC	none
Clc1ccc(-c2nnc(CSc3nnc(-c4cccs4)n3Cc3ccccc3)o2)cc1	KCNK3 block -8.8, KCNQ1 inh 8
COc1ccc(/C(C)=N/Nc2ccc(C(=O)O)cc2)c(OC)c1	none
O=C1CSC(c2ccccc2[N+](=O)[O-])N1c1ccccc1 (stereo not drawn)	Kir21 inh -4.5
CC(OC(=O)C1CSC2(C)CCC(=O)N12)C(=O)Nc1cccc(C#N)c1 (stereo not drawn)	none
Cc1ccccc1Nc1c(N)c(=O)oc2ccccc12	none
CC(C)(C)OC(=O)NCCCCCc1nnc(SCc2ccc(F)cc2)o1	none
Cc1ccc(-n2ncc3c2CCCC3NC(=O)c2ccoc2)cc1C (stereo not drawn)	none
Cc1cc(Nc2ccccc2)nn1C(=O)c1ccccc1	none
CCOc1ccc(NC(=S)NC2CC3CCC(C2)N3Cc2ccco2)cc1 (stereo not drawn)	KCNK9 inh -7.18
Cc1noc(C)c1C(=O)N1CCCC(C(=O)c2ccc(Cl)cc2)C1 (stereo not drawn)	none
NC(N)=N/N=C/c1ccc(OS(=O)(=O)c2ccccc2)cc1	Kir21 inh -10
Oc1ccccc1-c1nnc(COc2ccc(Cl)cc2Cl)o1	none
CC(=O)c1cccc(NC(=S)NNC(=O)c2ccc(C)c([N+](=O)[O-])c2)c1	none
O=C(CCl)c1ccc2c(c1)CCN2C(=O)C1CC1	Kir21 inh -5.7 (no result: KCNK3 block)
Cc1oc(/N=C/c2ccc(F)cc2)c(C#N)c1C	hERG rescue 7.7
CC1CCCCC1NC(=S)NC(=O)c1cccs1 (stereo not drawn)	hERG rescue 5.2, KCNQ1 pot 20
COC(=O)[C@@]12CCCN1[C@H](c1ccc(-c3cccc(Cl)c3)cc1)[C@H]1C(=O)N(C)C(=O)[C@H]12	KCNK9 inh -7.13
CCCCn1nnc(NC(=O)Cc2ccc(Cl)cc2)n1	hERG rescue 6.0
Cc1cc(=O)oc2cc(OC(=O)c3ccco3)ccc12	Kir21 inh -12
COc1ccc(S(=O)(=O)N(C)c2ccccc2)c2cccnc12	Kir21 inh -5.1
CCOc1cc(/C=N/NC(=O)CN2CCCCC2)ccc1OCc1cccc(Cl)c1	Kir21 inh -4.7
COc1ccc(NC(=O)CSc2nccn2-c2ccccc2)c(OC)c1	none
O=C(NC1CCN(C(=S)NCc2ccco2)CC1)C1CCCCC1	none
O=C(Nc1ccc(Cl)cc1)C(Cl)C(=O)c1ccccc1 (stereo not drawn)	Kir21 inh -11, KCNQ1 pot 10
COc1cc(NC(=O)OCc2ccccc2)c2ncccc2c1	KCNK3 block -11 (no result: Kir21 inh, KCNK9 inh, KCNQ1 inh, hERG rescue, KCNQ1 pot)
CC(COc1ccccc1Cc1ccccc1)N1CCCCC1 (stereo not drawn)	Kir21 inh -5.8 (no result: KCNK3 block)
CCCCNC(=O)/C(C#N)=c1\s/c(=C\c2ccccc2OC(F)F)c(=O)n1CCCOC	KCNQ1 inh 7
CC(C)N1CCc2c(sc(NC(=O)c3cc4cc([N+](=O)[O-])ccc4s3)c2C(N)=O)C1	KCNQ1 inh 6
COc1ccccc1N1C(=O)C2C(C(=O)c3ccccc3)=NN(c3ccccc3)C2C1=O (stereo not drawn)	KCNQ1 inh 6
COc1ccc(-c2[nH]ncc2/C=N\NC(=O)c2ccc(C(C)(C)C)cc2)cc1OC	KCNQ1 inh 6
CCCCCCCCn1ccc(=N)cc1	none
O=[N+]([O-])c1ccc(/C=N/n2cn[nH]c2=S)cc1	none
